# Assay outcomes (PubChem BioAssay)
# The full list was thinned out, with hits kept by preference.
# CHOP inh: blocks CHOP induction under ER stress. inhibition, % at 10 µM. CHO-K1 CHOP-promoter luciferase, tunicamycin-induced, 15-18 h. AID 2732. 220,000 tested, 3.8% active;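 active means compounds that reduced the stress-induced luciferase reporter signal by more than about 70% of percent inhibition, limit read from the data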;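 further: 0% = tunicamycin plus vehicle and 100% = wells without tunicamycin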
# Tb MetRS inh: blocks T. brucei methionyl-tRNA synthetase activity | inhibition, % at 11.9 µM | purified T. brucei MetRS, ATP depletion, Kinase-Glo luminescence | 360,000 tested, 0.4% active;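 active means inhibition above a per-plate cutoff of the control wells' mean inhibition plus 3 SD, cut at about 5.5% in these data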;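 further: 0% = DMSO wells median and 100% = median of wells with control inhibitor compound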
#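 Dosing: 11.9 µM single point; system: parasite MetRS enzyme; technique: luminescence of leftover ATP; times: 15 min enzyme-compound preincubation, 2 h reaction, 10 min detection, 25 °C; replicates: each compound tested once; read-out basis: percent inhibition relative to median high and low control wells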
# UPR CHOP act: apoptotic UPR (CHOP) activation | CHO-CHOP luciferase reporter, luminescence; percent of tunicamycin response over DMSO baseline | activation, % at 10 µM | 330,000 tested, 0.34% active | AID 449763;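 active means at 10 µM dose, activation of 40% or more, normalized to positive control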;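 further: 100% = tunicamycin at 10 µg/mL and 0% = DMSO alone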
#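 assay system = CHO CHOP reporter cells | amount = 500 CHO-CHOP cells per well | buffer or medium = F12 with 10% FBS | incubation = 16-18 h cell attachment, then 6 h compound exposure, 37 °C | detection = luminescence read with Steady-Glo | read-out = percent activation relative to tunicamycin control | controls = tunicamycin high control, DMSO low control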
# V-ATPase pHluor: yeast V-ATPase proton transport regulation by pHLuorin; S. cerevisiae, pHLuorin cytosolic pH fluorescence; response, % at 10 µM; 350,000 tested, 0.37% active; AID 504577; in the data active means response mostly above about 7.3%, no sharp cut-off; inactive means mostly below about 5.4%; further: actives read high
# UPR XBP1 act: activators of adaptive arm of unfolded protein response (XBP1) | CHO-XBP1 luciferase reporter, IRE1-XBP1 UPR activation, luminescence; percent of tunicamycin response, DMSO as zero | activation, % at 20 µM | 330,000 tested, 0.33% active | AID 463104;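 active means versus positive control, 20 µM dose yields 30% or more activation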;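 further: 100% = tunicamycin at 10 µg/mL and 0% = DMSO only wells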
#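 incubation = overnight seeding at 37 °C, 6 h compound treatment at 37 °C | assay system = CHO-XBP1 cells stably carrying IRE1-XBP1-driven luciferase reporter | input = 1000 cells per well | detection = luciferase luminescence | dosing = single point, 20 µM final compound, 1% DMSO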
# Starred values were filed as active, the others as inactive; . = no result given.
SMILES,CHOP inh,Tb MetRS inh,UPR CHOP act,V-ATPase pHluor,UPR XBP1 act
COc1ccc(C2Nc3ccccc3NC3=C2C(=O)CC(C)(C)C3)cc1OC (stereo not drawn),.,0,2,8,-7
COc1ccc(-c2cc(C(=O)NCc3cccc(C(F)(F)F)c3)[nH]n2)c(C)c1,.,0,.,.,.
O=C(Nc1nc2ccc(Cl)cc2s1)c1ccc(Br)o1,74*,0,5,0,2
Cc1cccc(NC(=O)CSc2nnc(Cn3nnc(-c4ccccc4)n3)n2-c2ccccc2)c1,78*,0,1,-2,2
COc1ccc(C(c2c[nH]c3ccccc23)c2c[nH]c3ccccc23)cc1O,75*,0,2,-1,-1
COc1ccc(NC(=O)COC(=O)Cc2c(F)cccc2Cl)cc1OC,6,-1,-1,0,-2
Cc1ccccc1/C=c1\s/c(=C\C(=O)C(C)(C)C)[nH]c1=O,82*,0,1,-4,0
CCOC(=O)c1c(NC(=O)Cn2c(C)nc3ccccc32)sc2c1CCC2,48,0,0,.,-6
S=C1SCN(CCc2ccccc2)CN1CCc1ccccc1,.,1,.,1,.
COc1ccc(/C=N/NC(=O)Cc2csc(Nc3cccc(C(F)(F)F)c3)n2)cc1C,81*,-1,2,5,-3
Cc1ccc(NC(=O)C2CCN(S(=O)(=O)c3cc([N+](=O)[O-])ccc3Cl)CC2)nc1,.,0,7,-3,-3
CCN(CC)C(=O)c1[nH]cnc1C(=O)Nc1ccccc1F,.,-1,.,0,.
Cc1cccc(CS(=O)(=O)c2nnc([C@H](Cc3ccccc3)NC(=O)OC(C)(C)C)o2)c1,115*,-1,29,4,-7
C=CCc1cc(/C=N/NC(=O)CSc2nnc(CCCc3ccc(OC)cc3)o2)cc(OC)c1O,78*,-1,-3,0,-5
C=CC[C@H](CC(=O)N(CCO)Cc1ccccc1)C(=O)N[C@@H](C)COC(=O)[C@H](CC=C)CC(=O)OC(C)(C)C,.,0,1,-6,-3
CC(C)(C)C(=O)Nc1cc2nn(-c3ccccc3)nc2cc1Cl,80*,0,.,-4,.
O=S(=O)(c1cccc(NC(=S)N2CCN(c3cccc(Cl)c3)CC2)c1)C(F)F,70*,0,-3,2,0
COc1ccc(NC(=O)Cn2nnc(C(=O)NCc3ccc(C)cc3)c2N)cc1OC,.,-1,0,-3,-2
COc1cc(NC(=S)N2CCN(S(=O)(=O)c3ccccc3)CC2)cc(OC)c1,.,1,-1,3,-3
CCc1cc2ccccc2nc1SCC(=O)Nc1cc(C)on1,61,-1,2,3,-1
CCc1ccc(NC(=O)Nc2ccc3c(c2)N(C)C(=O)CS3)cc1,75*,0,0,-2,0
Cc1nn(CCCC(=O)Nc2cc(Oc3ccc(F)cc3)cc([N+](=O)[O-])c2)c(C)c1[N+](=O)[O-],67,0,2,3,-2
COc1ccc(OC)c(N(CC(=O)N2CCN(Cc3ccccc3)CC2)S(C)(=O)=O)c1,.,0,1,3,-2
CC(=O)Nc1ccc2c(c1)Cc1cc(N3C(=O)C=CC3=O)ccc1-2,.,0,.,-3,.
CCc1ccccc1NC1=NCC(=O)N1Cc1ccccc1,8,0,-2,16*,2
SMILES,CHOP inh,Tb MetRS inh,UPR CHOP act,V-ATPase pHluor,UPR XBP1 act
Cc1ccc(C(=O)CCS(=O)(=O)c2ccc(Br)cc2)cc1,.,0,-1,-4,-1
COc1ccc([C@H]2C[C@H](O)[C@@H](n3cc(-c4ccc(F)cc4)nn3)CN2C(=O)C2CCCCC2)cc1,.,-2,.,3,.
CC(=O)Nc1nnc(SCc2ccc(F)cc2)s1,-11,0,5,-2,-1
CCCc1c(C(=O)N/N=C/c2cccc(OCc3ccc(F)cc3)c2)nnn1-c1nonc1N,.,0,-1,-2,-1
COC(=O)[C@@]1(Sc2ccc(C)cc2)CC(=O)N[C@@H]1c1ccc(Br)cc1,.,0,.,.,.
CC(C(=O)Nc1ccccc1)N(C)CCOc1ccc(Br)cc1 (stereo not drawn),84*,0,-2,0,2
CCCCNC(=S)N(C)/N=C/c1c(F)cccc1F,34,0,2,-3,-1
Cc1ccccc1NC(=O)COC(=O)c1ccc(S(=O)(=O)N2CCCC2)cc1,.,0,-1,4,-1
O=C1C2CC=CCC2C(=O)N1c1ccc(NCCc2ccc(O)cc2)c([N+](=O)[O-])c1 (stereo not drawn),-33,0,3,3,7
O=C(Nc1nc2c(Br)cc(Br)cc2c(=O)s1)C1CCC1,91*,0,-1,5,-2
COC(=O)c1ccc(C(=O)NC(=S)Nc2ccc3nc(SC)sc3c2)cc1,72*,0,17,-3,29
Cc1cc(C)nc(SCC(=O)c2ccc(O)c(O)c2)n1,.,0,-1,-4,-6
CC(C)COc1ccc(C(=O)OC2CC(C)(C)OCC2CN(C)C)cc1 (stereo not drawn),71*,-2,-1,0,1
Cc1cc2ccccn2c1C(=O)c1ccc([N+](=O)[O-])o1,6,0,13,11*,1
O=[N+]([O-])c1ccc(-c2cnc(SC(c3ccccc3)c3ccccc3)[nH]2)cc1,73*,0,2,-2,6
O=C(NNS(=O)(=O)c1ccccc1F)c1sccc1-n1cccc1,8,-1,0,5,-3
Cn1c(=NC(=O)c2cccc([N+](=O)[O-])c2)sc2ccccc21,73*,-1,18,-2,6
Cc1ccc(NC(=O)C(OC(=O)c2ccc(O)cc2)c2ccccc2)cc1Cl (stereo not drawn),-6,0,-3,4,-2
Cc1nn(C(=O)c2cccs2)c(N)c1-c1ccccc1,95*,0,7,0,6
COc1ccc(-n2c(C)cc(-c3csc(N)n3)c2C)cc1,63,0,-2,-2,-3
CCOc1ccc(Oc2c(/C=N/NC(N)=O)c(C)nn2-c2ccccc2)cc1,38,0,-3,-4,10
CC(Sc1ccc(S(=O)(=O)N2CCN(C)CC2)cn1)C(=O)Nc1cccc(Cl)c1Cl (stereo not drawn),.,0,.,2,.
CCc1c(-c2ccccc2F)ncn1Cc1cccc(-c2ccccc2)c1,.,0,.,.,.
Cc1c(NC(=O)CN2C(=O)NC(C)(c3ccccc3)C2=O)c(=O)n(-c2ccccc2)n1C (stereo not drawn),82*,0,0,2,-2
CCOc1ccc(NC(=O)Nc2cc(C(C)C)ccc2C)cc1,93*,-1,0,0,-1
FC(F)(F)C(F)(F)c1nc2nc(Cl)c(Cl)nc2[nH]1,.,0,.,6,.
Cc1cc(/C=N/Nc2ncnc(N)c2[N+](=O)[O-])c(C)n1-c1ccccc1,83*,0,-11,3,-7
CC(c1ccco1)N(C(=O)C12CC3CC(CC(C)(C3)C1)C2)c1ccccn1 (stereo not drawn),87*,0,-1,-5,-7
